Measured values reported in ChEMBL document CHEMBL1629474, “Massive screening yields novel and selective Trypanosoma cruzi triosephosphate isomerase dimer-interface-irreversible inhibitors with anti-trypanosomal activity” (Eur J Med Chem, 2010).
Activity calls are given as the source filed them. How the calls were made is not given here.

Key:
[1] = biological target: Triosephosphate isomerase, glycosomal (Trypanosoma cruzi) (UniProt P52270); assay: Inhibition of Trypanosoma cruzi triosephosphate isomerase at 400 uM after 2 hrs
Chain of Triosephosphate isomerase, glycosomal (Trypanosoma cruzi) (P52270 whole entry): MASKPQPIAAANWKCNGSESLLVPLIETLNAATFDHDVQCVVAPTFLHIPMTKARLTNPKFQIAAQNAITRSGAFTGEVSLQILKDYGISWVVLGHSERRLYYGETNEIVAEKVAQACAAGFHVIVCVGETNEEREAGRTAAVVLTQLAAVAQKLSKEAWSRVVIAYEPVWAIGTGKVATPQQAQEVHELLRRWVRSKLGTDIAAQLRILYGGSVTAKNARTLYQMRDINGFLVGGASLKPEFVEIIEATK
In short: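 Recombinant E. coli-expressed enzyme, dialyzed into 100 mM triethanolamine/10 mM EDTA pH 7.4, was incubated with compound (DMSO stock) in 100 mM triethanolamine, 10 mM EDTA, pH 7.4, 10% DMSO at 36 °C for 2 h. An aliquot was then assayed for activity (glyceraldehyde 3-phosphate to dihydroxyacetone phosphate, α-glycerol phosphate dehydrogenase-coupled) with 5 ng enzyme. Irreversible inhibition was scored as loss of activity; means of two experiments.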

Trypanosoma cruzi = assay: Antiparasitic activity against Trypanosoma cruzi T2 epimastigotes assessed as growth inhibition at 25 uM after 5 days; assay type: functional
In short: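 Late-log epimastigotes were grown axenically at 28 °C in BHI-tryptose with 5% fetal calf serum and seeded at 2×10^6/mL in medium containing compound (DMSO stock; final DMSO ≤1%, 1% DMSO control). Growth was read as A590 at day 0 and day 5. Inhibition = {1 − [(Ap − A0p)/(Ac − A0c)]} × 100. Means of two experiments.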

[2] = Selectivity for Trypanosoma cruzi triosephosphate isomerase over human triosephosphate isomerase

Compound	inhibition [1] [%]	Ratio [2]	Activity (Trypanosoma cruzi)
CN(C/C=C/c1ccccc1)Cc1ccc2no[n+]([O-])c2c1	7	> 4	Active
O=S(=O)(NCCc1ccccc1)NCCc1ccccc1	0	> 4	Active
N#Cc1ccc(C=Cc2ccc3no[n+]([O-])c3c2)cc1	0	> 4	Active
O=S(=O)(NC1CCCCC1)NC1CCCCC1	0	> 4	Active
CNC(=S)N/N=C/c1ccc([N+](=O)[O-])o1	22	> 4	Active
O=Cc1ccc(OCc2ccc3no[n+]([O-])c3c2)cc1	0	> 4	Active
Cc1c(C)[n+]([O-])c2cc(C=O)ccc2[n+]1[O-]	11	> 4	Active
[O-][n+]1onc2ccc(/C=N/N=C/c3ccccc3O)cc21	24	> 4	Active
CN(CCCN(C)Cc1cccc2ccccc12)Cc1cccc2ccccc12	55	> 4	Active
COc1nn(CCOCCN2CCN(C/C=C/c3ccccc3)CC2)c2ccc([N+](=O)[O-])cc12	0	> 4	Active
CCCCNS(=O)(=O)NCCCC	0	> 4	Active
[O-][n+]1onc2ccc(/C=C/[S+]([O-])c3ccccc3)cc21 (stereo unspecified)	28	> 4	Active
CCOC(=O)c1[nH]c(=O)n(CCc2ccccc2)c1C	0	> 4	Active
COc1ccc(/C=C/c2c(C)[n+]([O-])nc[n+]2[O-])cc1	27	> 4	Active
O=Cc1c(-c2ccccc2)no[n+]1[O-]	53	> 4	Active
O=C(c1ccc2no[n+]([O-])c2c1)N1CCOCC1	7	> 4	Active
O=S(=O)(/C=C\c1ccc2no[n+]([O-])c2c1)c1ccccc1	51	> 4	Active
[O-][n+]1onc2ccc(/C=C/c3ccccc3)cc21	66	> 4	Active
[O-][N+]1=c2ccc(/C=N/O)cc2=[N+]([O-])C12CCCC2	2	> 4	Active
[O-][N+]1=c2cc(Cl)c(Cl)cc2=[N+]([O-])C12CCCC2	56	> 4	Active
O=C(Oc1ccccc1)N1CCN(C/C=C/c2ccccc2)CC1	21	> 4	Active
[O-][n+]1onc2ccc(C=Cc3ccccc3F)cc21	9	> 4	Active
O=C(CN1C(=O)c2ccccc2C1=O)c1ccccc1	0	> 4	Active
O=C(/C=C/c1ccccc1)c1ccccc1	33	> 4	Active
Cc1ccc(-n2cc(C)[n+]([O-])c2)cc1	13	> 4	Active
Cc1ccc2c(c1)=[N+]([O-])C(C)[N+]=2[O-] (stereo unspecified)	18	> 4	Active
Cc1ccc2c(c1)=[N+]([O-])C1(CCCC1)[N+]=2[O-]	27	> 4	Active

Continued, in another order:

inhibition [1] [%]	Ratio [2]	Compound	Activity (Trypanosoma cruzi)
6	> 4	C=C(C)CNC(=O)N/N=C/c1ccc([N+](=O)[O-])o1	Active
11	> 4	COc1ccc(/C=C/c2c(C)nnc[n+]2[O-])cc1	Active
43	> 4	CCCCCCNC(=O)N/N=C/c1ccc2no[n+]([O-])c2c1	Active
12	> 4	CCCCNC(=O)c1ccc2no[n+]([O-])c2c1	Active
2	> 4	COC(=O)N/N=C/c1c(C)no[n+]1[O-]	Active
0	> 4	CCCCCCCCOC(=O)N/N=C/C=C/c1ccc([N+](=O)[O-])o1	Active
15	> 4	Cc1nnc[n+]([O-])c1/C=C/c1ccc(Cl)cc1	Active
72	> 4	CCCCCCNC(=O)N/N=C/C=C/c1ccc([N+](=O)[O-])o1	Active
38	> 4	Cc1nncnc1CC(c1ccc([N+](=O)[O-])cc1)[N+]1([O-])CCOCC1 (stereo unspecified)	Active
26	> 4	C=CCNC(=S)N/N=C/C=C/c1ccc([N+](=O)[O-])s1	Active
15	> 4	C=CCNC(=S)N/N=C/C=C/c1ccco1	Active
3	> 4	CCOC(=O)/C=C/c1ccc([N+](=O)[O-])o1	Active
8	> 4	Cc1ccc(S(=O)(=O)NCc2ccco2)cc1	Active
28	> 4	Cc1nnc[n+]([O-])c1/C=C/c1ccc([N+](=O)[O-])s1	Active
40	> 4	Cc1nnc[n+]([O-])c1/C=C/c1ccc2c(c1)OCO2	Active
45	> 4	O=C(N/N=C/C=C/c1ccc([N+](=O)[O-])o1)Oc1ccccc1	Active
12	> 4	C=CCNC(=S)N/N=C/C=C/c1ccc([N+](=O)[O-])o1	Active
0	> 4	COC(=O)N/N=C/c1ccc([N+](=O)[O-])o1	Active
13	> 4	NC(=O)N/N=C/C=C/c1ccc([N+](=O)[O-])o1	Active
35	> 4	O=[N+]([O-])c1ccc2c(c1)[n+]([O-])c1n2CCC1	Active
16	> 4	COC(=O)N/N=C/c1ccc2nonc2c1	Active
14	> 4	CCCCCCNC(=O)N/N=C/c1ccc([N+](=O)[O-])s1	Active
34	> 4	O=[N+]([O-])c1ccc(/N=C/c2ccccc2[N+](=O)[O-])cc1	Active
38	> 4	Cc1nnc[n+]([O-])c1/C=C/c1ccc([N+](=O)[O-])o1	Active
26	> 4	Cc1nnc(C)[n+]([O-])c1/C=C/c1ccc(N(C)C)cc1	Active
